Source: ChEMBL document CHEMBL5523688, “Selective targeting of human TET1 by cyclic peptide inhibitors: Insights from biochemical profiling” (Bioorg Med Chem, 2024)

What was measured:
[1] = molecular target: T1, Methylcytosine dioxygenase TET1 (Homo sapiens, UniProt Q8NFU7); assay: (§1) Inhibition of N-terminal 3xFlag-tagged recombinant human TET1 catalytic domain (E1418 to V2136 residues) expressed in baculovirus infected Sf9 cells using 5-methylcytosine as substrate preincubated for 10 mins followed by substrate and DNA-cofactor addition measured after 30 mins by Alphascreen assay; settings: read-out: pIC50 (converted)
T1 sequence (Q8NFU7 whole entry, the tested form may be a part): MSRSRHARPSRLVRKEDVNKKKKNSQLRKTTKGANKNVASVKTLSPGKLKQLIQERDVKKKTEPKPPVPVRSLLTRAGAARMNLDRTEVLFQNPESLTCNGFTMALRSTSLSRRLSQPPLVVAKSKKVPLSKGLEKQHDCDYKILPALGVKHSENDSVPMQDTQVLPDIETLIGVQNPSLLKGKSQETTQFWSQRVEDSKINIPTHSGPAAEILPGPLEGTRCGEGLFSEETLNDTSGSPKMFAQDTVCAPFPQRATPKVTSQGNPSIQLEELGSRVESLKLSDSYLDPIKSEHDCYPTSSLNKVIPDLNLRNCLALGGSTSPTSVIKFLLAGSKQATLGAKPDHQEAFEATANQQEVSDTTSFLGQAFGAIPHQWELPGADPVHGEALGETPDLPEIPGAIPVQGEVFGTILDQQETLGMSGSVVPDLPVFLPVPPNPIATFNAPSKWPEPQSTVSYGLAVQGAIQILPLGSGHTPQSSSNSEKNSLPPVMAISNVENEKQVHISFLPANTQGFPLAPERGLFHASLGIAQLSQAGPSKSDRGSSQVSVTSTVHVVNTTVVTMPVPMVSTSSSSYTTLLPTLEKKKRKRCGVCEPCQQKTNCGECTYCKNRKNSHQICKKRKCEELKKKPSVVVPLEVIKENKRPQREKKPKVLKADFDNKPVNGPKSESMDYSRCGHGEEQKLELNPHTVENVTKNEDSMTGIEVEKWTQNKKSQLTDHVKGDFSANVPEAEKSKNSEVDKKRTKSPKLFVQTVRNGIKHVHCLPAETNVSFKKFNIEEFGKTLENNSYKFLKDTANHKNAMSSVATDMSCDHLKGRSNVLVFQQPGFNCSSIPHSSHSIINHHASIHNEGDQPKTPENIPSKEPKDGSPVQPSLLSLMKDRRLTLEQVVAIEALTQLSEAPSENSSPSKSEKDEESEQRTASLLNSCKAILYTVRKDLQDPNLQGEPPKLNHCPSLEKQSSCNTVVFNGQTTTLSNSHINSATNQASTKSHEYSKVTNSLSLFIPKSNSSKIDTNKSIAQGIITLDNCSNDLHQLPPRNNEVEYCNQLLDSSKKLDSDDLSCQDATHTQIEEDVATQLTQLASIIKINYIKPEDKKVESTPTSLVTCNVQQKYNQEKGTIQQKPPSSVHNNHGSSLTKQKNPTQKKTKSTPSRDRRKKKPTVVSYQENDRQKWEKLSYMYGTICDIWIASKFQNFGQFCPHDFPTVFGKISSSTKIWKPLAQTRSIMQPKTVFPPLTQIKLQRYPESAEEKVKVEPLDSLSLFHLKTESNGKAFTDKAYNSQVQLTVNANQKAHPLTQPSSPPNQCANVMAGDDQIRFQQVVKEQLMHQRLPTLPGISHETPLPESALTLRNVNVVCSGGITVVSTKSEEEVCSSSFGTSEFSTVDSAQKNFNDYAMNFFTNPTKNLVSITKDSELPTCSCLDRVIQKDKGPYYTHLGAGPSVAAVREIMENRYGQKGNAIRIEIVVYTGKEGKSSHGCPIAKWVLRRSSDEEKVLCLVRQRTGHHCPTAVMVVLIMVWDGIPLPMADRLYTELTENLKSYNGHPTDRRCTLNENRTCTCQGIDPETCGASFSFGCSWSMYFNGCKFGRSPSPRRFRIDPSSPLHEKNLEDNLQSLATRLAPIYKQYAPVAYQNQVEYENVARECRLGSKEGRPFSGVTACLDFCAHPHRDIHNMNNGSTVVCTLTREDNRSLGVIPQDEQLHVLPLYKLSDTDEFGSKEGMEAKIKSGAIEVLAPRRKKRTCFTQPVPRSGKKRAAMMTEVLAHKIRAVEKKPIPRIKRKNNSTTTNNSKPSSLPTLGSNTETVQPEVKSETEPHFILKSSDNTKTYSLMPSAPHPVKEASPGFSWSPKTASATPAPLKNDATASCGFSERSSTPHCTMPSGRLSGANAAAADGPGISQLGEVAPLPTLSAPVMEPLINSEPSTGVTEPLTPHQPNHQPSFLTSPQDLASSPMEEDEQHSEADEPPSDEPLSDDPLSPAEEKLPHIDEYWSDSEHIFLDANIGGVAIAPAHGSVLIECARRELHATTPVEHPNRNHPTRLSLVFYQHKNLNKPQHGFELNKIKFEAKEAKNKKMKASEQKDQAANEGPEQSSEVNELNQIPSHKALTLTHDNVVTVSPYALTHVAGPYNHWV
Method in brief: (§2)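 TET1 catalytic domain (E1418–V2136, Sf9 baculovirus) at 2 nM was preincubated 10 min with inhibitor (1% DMSO) in HEPES 50 mM pH 7.3, 150 mM NaCl, 0.1% BSA, 0.01% Tween-20. Reaction was started with ascorbate 200 µM, Fe(II) 20 µM, 2OG 20 µM and 5mC ssDNA 10 nM, run 30 min, then EDTA-quenched. Anti-5hmC antibody with AlphaScreen beads, 45–60 min, luminescence read. Three independent replicates.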

[2] = molecular target: T2, Methylcytosine dioxygenase TET2 (Homo sapiens, UniProt Q6N021); assay: (§3) Inhibition of N-terminal His-tagged recombinant human TET2 catalytic domain LCIdel mutant (D1129 to G1936 residues with Y1481 to N1843 replaced by 3 x GGGGS linker) expressed in Escherichia coli BL21 (DE3) using 5-methylcytosine as substrate preincubated for 10 mins followed by substrate and DNA-cofactor addition measured after 10 mins by Alphascreen assay
[3] = molecular target: T3, Methylcytosine dioxygenase TET3 (Homo sapiens, UniProt O43151); assay: (§4) Inhibition of recombinant human TET3 catalytic domain (E824 to I1795 residues) expressed in baculovirus infected Sf9 cells using 5-methylcytosine as substrate preincubated for 10 mins followed by substrate and DNA-cofactor addition measured after 10 mins by Alphascreen assay; settings: read-out: pIC50 (converted)
[4] = molecular target: T3, Methylcytosine dioxygenase TET3; assay: as §4, with “as substrate assessed as change in pIC50 preincubated for” for “as substrate preincubated for”; settings: time 20.0 min
[5] = molecular target: T1, Methylcytosine dioxygenase TET1; assay: as §1, with “as substrate assessed as change in pIC50 preincubated for” for “as substrate preincubated for”; settings: time 40.0 min; method in brief: as §2
[6] = test system: Methylcytosine dioxygenase TET2 (Homo sapiens), Q6N021 [UNDEFINED MUTATION]; settings: time 20.0 min
[7] = molecular target: T2, Methylcytosine dioxygenase TET2; assay: as §3, with “after 12” for “after 10”, “by SPE-MS analysis” for “by Alphascreen assay”
[8] = molecular target: Methylcytosine dioxygenase TET1 (Mus musculus, UniProt Q3URK3); assay: Inhibition of recombinant mouse TET1 catalytic domain (E1367 to V2039 residues) expressed in baculovirus expression system using 5-methylcytosine as substrate preincubated for 10 mins followed by substrate and DNA-cofactor addition measured after 9 mins by Alphascreen assay
Method in brief: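 Murine Tet1 catalytic domain (E1367–V2039, High Five baculovirus) at 2 nM was preincubated 10 min with inhibitor (1% DMSO) in HEPES 50 mM pH 7.3, NaCl 150 mM, BSA 0.1%, Tween-20 0.01%. Ascorbate 200 µM, Fe(II) 20 µM, 2OG 20 µM and 5mC ssDNA 10 nM were added; reaction ran 9 min, then EDTA-quenched. AlphaScreen anti-5hmC detection by luminescence.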

Compound | IC50 [1] [µM] | IC50 [3] [µM] | deltapIC50 [4] | deltapIC50 [5] | deltapIC50 [6] | IC50 [8] [µM] | pIC50 [2] | pIC50 [7]
CC[C@H](C)[C@@H]1NC(=O)[C@H](CC(C)C)NC(=O)[C@@H](Cc2ccc(O)cc2)NC(=O)CSC[C@@H](C(N)=O)NC(=O)[C@H](CO)NC(=O)[C@H](C)NC(=O)[C@H](CCC(=O)O)NC(=O)[C@H](Cc2c[nH]c3ccccc23)NC(=O)[C@H](Cc2c[nH]c3ccccc23)NC(=O)[C@H]([C@@H](C)O)NC(=O)[C@H](Cc2ccc(O)cc2)NC(=O)[C@H](Cc2ccc(O)cc2)NC(=O)[C@H](C)NC(=O)[C@H](Cc2ccc(O)cc2)NC1=O | 0.195 | 3.09 | 0.24 | 0.23 | 0.23 |  | 4.93 | 
CC[C@H](C)[C@@H]1NC(=O)[C@H](CCC(N)=O)NC(=O)[C@H](Cc2c[nH]cn2)NC(=O)[C@H](Cc2ccc(O)cc2)NC(=O)[C@H]([C@@H](C)O)NC(=O)[C@H](CCCCN)NC(=O)[C@H](C(C)C)NC(=O)[C@H](CCCNC(=N)N)NC(=O)[C@H](Cc2ccc(O)cc2)NC(=O)[C@@H](Cc2ccc(O)cc2)NC(=O)CSC[C@@H](C(N)=O)NC(=O)[C@H](CO)NC(=O)[C@H](C(C)C)NC(=O)[C@H](Cc2ccc(O)cc2)NC(=O)[C@H](C(C)C)NC(=O)[C@H](Cc2ccc(O)cc2)NC(=O)[C@H]([C@@H](C)O)NC1=O | 0.776 | 0.501 |  |  | -0.34 | 1.35 | 5.89 | 5.55
CC[C@H](C)[C@@H]1NC(=O)[C@H]([C@@H](C)CC)NC(=O)[C@@H](Cc2c[nH]c3ccccc23)NC(=O)CSC[C@@H](C(N)=O)NC(=O)[C@H](CCCNC(=N)N)NC(=O)[C@H](Cc2c[nH]c3ccccc23)NC(=O)[C@H](Cc2c[nH]c3ccccc23)NC(=O)[C@H]([C@@H](C)O)NC(=O)[C@H](Cc2ccc(O)cc2)NC(=O)[C@H](CC(N)=O)NC(=O)[C@H](Cc2c[nH]cn2)NC(=O)[C@H](Cc2ccc(O)cc2)NC1=O | 0.363 | 0.631 |  |  | -0.54 | 0.933 | 6.08 | 5.54
CC[C@H](C)[C@@H]1NC(=O)[C@H](Cc2ccc(O)cc2)NC(=O)[C@H](Cc2ccc(O)cc2)NC(=O)[C@H](C(C)C)NC(=O)[C@@H](Cc2ccc(O)cc2)NC(=O)CSC[C@@H](C(N)=O)NC(=O)[C@H]([C@@H](C)O)NC(=O)[C@H](CCC(=O)O)NC(=O)[C@H](Cc2ccccc2)NC(=O)[C@H](C(C)C)NC(=O)[C@H](C)NC(=O)[C@H](CCCNC(=N)N)NC(=O)[C@H](CS)NC(=O)[C@H](Cc2c[nH]c3ccccc23)NC(=O)[C@H](Cc2c[nH]c3ccccc23)NC(=O)[C@@H]2CCCN2C1=O | 44.7 | 31.6 |  |  | > 1.44 | 38.9 | < 4 | 5.44
CC[C@H](C)[C@@H]1NC(=O)[C@H](CCC(N)=O)NC(=O)[C@H](Cc2ccc(O)cc2)NC(=O)[C@H](Cc2ccc(O)cc2)NC(=O)[C@H]([C@@H](C)O)NC(=O)[C@H](CCCCN)NC(=O)[C@H](C(C)C)NC(=O)[C@H](CCCNC(=N)N)NC(=O)[C@H](Cc2ccc(O)cc2)NC(=O)[C@@H](Cc2ccc(O)cc2)NC(=O)CSC[C@@H](C(N)=O)NC(=O)[C@H](CO)NC(=O)[C@H](C(C)C)NC(=O)[C@H](Cc2ccc(O)cc2)NC(=O)[C@H](C(C)C)NC(=O)[C@H](Cc2ccc(O)cc2)NC(=O)[C@H]([C@@H](C)O)NC1=O | 1.35 | 6.03 |  |  | 0.39 | 8.71 | 5.11 | 5.5
CC[C@H](C)[C@@H]1NC(=O)[C@H](CCC(N)=O)NC(=O)[C@H](Cc2ccc(O)cc2)NC(=O)[C@H](Cc2ccc(O)cc2)NC(=O)[C@H]([C@@H](C)O)NC(=O)[C@H](CCCCN)NC(=O)[C@H](C(C)C)NC(=O)[C@H](CCCNC(=N)N)NC(=O)[C@H](Cc2ccc(O)cc2)NC(=O)[C@@H](Cc2ccc(O)cc2)NC(=O)CSC[C@@H](C(N)=O)NC(=O)[C@H](CO)NC(=O)[C@H](CC(C)C)NC(=O)[C@H](Cc2ccc(O)cc2)NC(=O)[C@H](C(C)C)NC(=O)[C@H](Cc2ccc(O)cc2)NC(=O)[C@H]([C@@H](C)O)NC1=O | 0.794 | 2.69 |  |  | -0.01 | 4.07 | 5.52 | 5.51

More lines, main results first:

IC50 [1] [µM] | IC50 [3] [µM] | deltapIC50 [4] | deltapIC50 [5] | deltapIC50 [6] | IC50 [8] [µM] | Compound | pIC50 [2] | pIC50 [7]
1.23 | 13.8 | -0.42 | -0.57 | -0.29 |  | CC(C)C[C@@H]1NC(=O)[C@@H](Cc2ccc(O)cc2)NC(=O)CSC[C@@H](C(N)=O)NC(=O)[C@H](CO)NC(=O)[C@H](Cc2c[nH]cn2)NC(=O)[C@H](CCC(=O)O)NC(=O)[C@H](Cc2c[nH]c3ccccc23)NC(=O)[C@H](Cc2c[nH]c3ccccc23)NC(=O)[C@H]([C@@H](C)O)NC(=O)[C@H](Cc2ccc(O)cc2)NC(=O)[C@H](Cc2ccc(O)cc2)NC(=O)[C@H](C)NC(=O)[C@H](Cc2ccc(O)cc2)NC(=O)[C@H](C)NC1=O | 4.41 | 
0.269 | 1.38 |  |  | -0.19 | 1.78 | CC[C@H](C)[C@@H]1NC(=O)[C@@H](Cc2ccc(O)cc2)NC(=O)CSC[C@@H](C(N)=O)NC(=O)[C@H](CCCNC(=N)N)NC(=O)[C@H](Cc2c[nH]c3ccccc23)NC(=O)[C@H](Cc2c[nH]c3ccccc23)NC(=O)[C@H]([C@@H](C)O)NC(=O)[C@H](Cc2ccc(O)cc2)NC(=O)[C@H](Cc2ccc(O)cc2)NC(=O)[C@H](CCCNC(=N)N)NC(=O)[C@H](Cc2ccc(O)cc2)NC(=O)[C@H](C(C)C)NC1=O | 5.66 | 5.47
0.603 | 0.692 |  |  | -0.63 | 1.05 | CC[C@H](C)[C@@H]1NC(=O)[C@H](Cc2c[nH]c3ccccc23)NC(=O)[C@H](Cc2c[nH]c3ccccc23)NC(=O)[C@H]([C@@H](C)O)NC(=O)[C@H](Cc2ccc(O)cc2)NC(=O)[C@H](CC(N)=O)NC(=O)[C@H](Cc2ccc(O)cc2)NC(=O)[C@H](Cc2ccc(O)cc2)NC(=O)[C@H](CC(C)C)NC(=O)[C@H](CCCCN)NC(=O)[C@@H](Cc2c[nH]c3ccccc23)NC(=O)CSC[C@@H](C(N)=O)NC1=O | 6.03 | 5.4
1.86 | 46.8 |  |  | 1.49 | 55 | CC(C)[C@@H]1NC(=O)[C@@H]2CCCN2C(=O)[C@H](C)NC(=O)[C@@H](Cc2ccc(O)cc2)NC(=O)CSC[C@@H](C(N)=O)NC(=O)[C@H](Cc2c[nH]c3ccccc23)NC(=O)[C@H](Cc2c[nH]c3ccccc23)NC(=O)[C@H]([C@@H](C)O)NC(=O)[C@H](Cc2ccc(O)cc2)NC(=O)[C@H](CC(N)=O)NC(=O)[C@H](Cc2c[nH]c3ccccc23)NC(=O)[C@H](Cc2ccc(O)cc2)NC1=O | 4.17 | 5.66
1.15 | 2.4 |  |  | 0.02 | 3.39 | CC[C@H](C)[C@@H]1NC(=O)[C@H](CCCNC(=N)N)NC(=O)[C@@H](Cc2ccc(O)cc2)NC(=O)CSC[C@@H](C(N)=O)NC(=O)[C@H](Cc2ccc(O)cc2)NC(=O)[C@H](C(C)C)NC(=O)[C@H](CC(N)=O)NC(=O)[C@H](Cc2c[nH]c3ccccc23)NC(=O)[C@H](Cc2c[nH]c3ccccc23)NC(=O)[C@H]([C@@H](C)O)NC(=O)[C@H](Cc2ccc(O)cc2)NC(=O)[C@H](Cc2ccccc2)NC(=O)[C@H](CC(C)C)NC(=O)[C@H](Cc2ccc(O)cc2)NC1=O | 5.59 | 5.61
